From ChEMBL document CHEMBL4680077, “Differentiation of skeletal osteogenic progenitor cells to osteoblasts with 3,4-diarylbenzopyran based amide derivatives: Novel osteogenic agents” (Eur J Med Chem, 2016)
The source made the active and inactive calls. The calls are words filed in the database; no cut-off is given here.

Key:
[1] = Acute toxicity in Swiss albino mouse assessed as relative brain weight at 50 mg/kg, po measured after 7 days (reference value: 1.63 +/- 0.13 %); format: organism-based; details: in vivo, 168 h, time 7 day
[2] = Acute toxicity in Swiss albino mouse assessed as relative kidney weight at 300 mg/kg, po measured after 7 days (reference value: 1.25 +/- 0.08 %); format: organism-based; details: in vivo, 168 h, time 7 day
[3] = Acute toxicity in Swiss albino mouse assessed as absolute heart weight at 1000 mg/kg, po measured after 7 days (reference value: 0.12 g); format: organism-based; details: in vivo, 168 h, time 7 day
[4] = Acute toxicity in Swiss albino mouse assessed as relative lung weight at 50 mg/kg, po measured after 7 days (reference value: 0.70 +/- 0.08 %); format: organism-based; details: in vivo, 168 h, time 7 day
Calvarial osteoblast [5] = assay: Induction of osteoblast differentiation in mouse calvarial osteoblast assessed as increase in OCN mRNA expression at 1 pM incubated for 48 hrs by qPCR analysis; format: functional, cell-based
How it was run: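 Calvarial osteoblasts were treated at 1 pM for 24 and 48 h. Total RNA was extracted with TRIzol, and cDNA was made from 2 µg RNA. qPCR ran 40 cycles for BMP-2, RUNX-2, OCN and collagen type 1, with normalization to GAPDH. Mean ± SEM of three independent experiments.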

[6] = AUC (0 to infinity) in Sprague-Dawley rat at 1 mg/kg, iv measured upto 24 hrs by LC-MS/MS analysis; format: ADME, organism-based; set-up: route intravenous, dose 1 mg/kg, time <=24; details: in vivo
How it was run: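 Female Sprague-Dawley rats (n = 4 per route), fasted overnight; 1 mg/kg oral (0.25% CMC) or i.v. tail-vein bolus (DMSO-PEG400-ethanol-water). Plasma was sampled to 24 h and assayed by LC-MS/MS (0.5-200 ng/mL). Non-compartmental AUC0-∞ = AUC0-t + Clast/kel; mean ± S.D.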

[7] = Volume of distribution in Sprague-Dawley rat at 1 mg/kg, po measured upto 24 hrs by LC-MS/MS analysis; format: ADME, organism-based; details: in vivo
How it was run: (§1)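 Female Sprague-Dawley rats (n = 4), fasted overnight 12–14 h, dosed orally at 1 mg kg-1 as a 0.25% CMC suspension and fed 3 h post-dose. Retro-orbital blood was taken from 0.25 to 24 h. Plasma was hexane-extracted and assayed by LC-MS/MS. Cmax and Tmax were read from the data; other parameters came from non-compartmental analysis. Mean ± S.D.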

[8] = Acute toxicity in Swiss albino mouse assessed as serum protein level at 5 mg/kg, po measured after 7 days (reference value: 0.66 +/- 0.01 mg/ml); format: organism-based; details: in vivo, 168 h, time 7 day
Mus musculus = assay: In vivo osteogenic activity in ovariectomized BALB/c mouse assessed as increase in force required to break bone at 1 to 10 mg/kg, po via gavage administered for 1 month by TKC Muromachi bone strength testing method; format: functional, organism-based; details: dose 1-10 mg/kg, time 1.0 months
How it was run: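 Ovariectomized balb/c mice were gavaged with 1 or 10 mg kg-1 daily for one month. Bones were then tested on a bone strength tester for energy, stiffness and force to break. Mean ± SEM compared with the Ovx vehicle group.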

[9] = Acute toxicity in Swiss albino mouse assessed as absolute kidney weight at 1000 mg/kg, po measured after 7 days (reference value: 0.29 +/- 0.02 g); format: organism-based; details: in vivo, 168 h, time 7 day
[10] = Acute toxicity in Swiss albino mouse assessed as creatinine level at 1000 mg/kg, po measured after 7 days (reference value: 0.97 +/- 0.07 mg/dL); format: organism-based; details: in vivo, 168 h, time 7 day
[11] = AUC (0 to 24 hrs) in Sprague-Dawley rat at 1 mg/kg, po measured upto 24 hrs by LC-MS/MS analysis; format: ADME, organism-based; set-up: route oral, dose 1 mg/kg, time <=24; details: in vivo
How it was run: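 Female Sprague-Dawley rats (n = 4 per route), fasted overnight (12-14 h); 1 mg/kg orally in 0.25% CMC suspension, or an i.v. tail-vein bolus in DMSO-PEG400-ethanol-water (4:3:1:2). Retro-orbital blood was taken up to 24 h, and plasma was extracted with n-hexane (halofantrine IS). LC-MS/MS linear range 0.5-200 ng/mL. AUC0-24 was calculated by the linear trapezoidal rule, non-compartmental; mean ± S.D.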

Calvarial osteoblast [12] = assay: Induction of osteoblast differentiation in mouse calvarial osteoblast assessed as increase in ALP activity using PNPP as substrate at 0.000001 to 1 uM incubated activity for 48 hrs by spectrophotometric analysis relative to control; format: functional, cell-based; details: dose lower 1e-06 µM, dose upper 1.0 µM
[13] = Acute toxicity in Swiss albino mouse assessed as lymphocyte count at 5 mg/kg, po measured after 7 days (reference value: 37.97 +/- 1.80 %); format: organism-based; details: in vivo, 168 h, time 7 day
[14] = Acute toxicity in Swiss albino mouse assessed as SGOT level at 1000 mg/kg, po measured after 7 days (reference value: 31.99 +/- 3.37 U/L); format: organism-based; details: in vivo, 168 h, time 7 day
[15] = Elimination rate constant in Sprague-Dawley rat at 1 mg/kg, iv measured upto 24 hrs by LC-MS/MS analysis; format: ADME, organism-based; details: in vivo
[16] = Acute toxicity in Swiss albino mouse assessed as relative liver weight at 50 mg/kg, po measured after 7 days (reference value: 6.81 +/- 2.14 %); format: organism-based; details: in vivo, 168 h, time 7 day
[17] = Acute toxicity in Swiss albino mouse assessed as absolute ovary weight at 300 mg/kg, po measured after 7 days (reference value: 0.04+/- 0.02 g); format: organism-based; details: in vivo, 168 h, time 7 day
Calvarial osteoblast [18] = assay: Induction of osteoblast differentiation in mouse calvarial osteoblast assessed as increase in ERalpha expression at 1 pM incubated for 48 hrs by Western blot analysis; format: functional, cell-based
How it was run: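 Calvarial osteoblasts at 60–70% confluence were treated ± compound for 48 h, with 100 pM E2 as positive control. Lysates (30 µg protein) were resolved on 10% SDS-PAGE, transferred to PVDF and probed for ER-α and ER-β with HRP secondaries and ECL detection. Bands were quantified by densitometry normalized to β-actin.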

[19] = Acute toxicity in Swiss albino mouse assessed as cholesterol level at 300 mg/kg, po measured after 7 days (reference value: 265.76 +/- 24.78 mg/dL); format: organism-based; details: in vivo, 168 h, time 7 day
[20] = Half life in Sprague-Dawley rat at 1 mg/kg, iv measured upto 24 hrs by LC-MS/MS analysis; format: ADME, organism-based; details: in vivo
[21] = Acute toxicity in Swiss albino mouse assessed as tissue protein level at 300 mg/kg, po measured after 7 days (reference value: 0.029 +/- 0.004 mg/ml); format: organism-based; details: in vivo, 168 h, time 7 day
[22] = Cmax in Sprague-Dawley rat at 1 mg/kg, po measured upto 24 hrs by LC-MS/MS analysis; format: ADME, organism-based; set-up: route oral, dose 1 mg/kg, time <=24; details: in vivo; how it was run: as §1
[23] = Acute toxicity in Swiss albino mouse assessed as relative testes weight at 5 mg/kg, po measured after 7 days (reference value: 0.62 +/- 0.03 %); format: organism-based; details: in vivo, 168 h, time 7 day
[24] = Acute toxicity in Swiss albino mouse assessed as tissue protein level at 1000 mg/kg, po measured after 7 days (reference value: 0.029 +/- 0.004 mg/ml); format: organism-based; details: in vivo, 168 h, time 7 day
[25] = Acute toxicity in Swiss albino mouse assessed as triglycerides level at 1000 mg/kg, po measured after 7 days (reference value: 58.51 +/- 10.82 mg/dL); format: organism-based; details: in vivo, 168 h, time 7 day
[26] = Acute toxicity in Swiss albino mouse assessed as relative ovary weight at 1000 mg/kg, po measured after 7 days (reference value: 0.07 +/- 0.02 %); format: organism-based; details: in vivo, 168 h, time 7 day

Compound `CCCCN(C)C(=O)CCCCOc1ccc([C@H]2c3ccc(OC)cc3OC(C)(C)[C@@H]2c2ccccc2)cc1` has an Activity [1] of 1.54%, an Activity [2] of 1.14% and an Activity [3] of 0.12 g. For the same compound, the Activity [4] was 0.84%, the Activity (Calvarial osteoblast [5]) was “Active” and the AUC(0-inf) [6] was 906 ng·h/mL. The Vd [7] was 5.822 L/kg, the Activity [8] was 0.74 mg/mL and the Activity (Mus musculus) was “Active”. It also gave an Activity [9] of 0.29 g, an Activity [10] of 0.69 mg/dL and an AUC(0-t) [11] of 114 ng·h/mL. The Activity (Calvarial osteoblast [12]) was “Active”, the Activity [13] was 39.08% and the Activity [14] was 38.6 U/L. It also gave a k el at 24 h [15] of 5.47e-05 s⁻¹, an Activity [16] of 5.17% and an Activity [17] of 0.06 g. The Activity (Calvarial osteoblast [18]) was “inactive”, the Activity [19] was 257.26 mg/dL and the half-life [20] was 211 min. For the same compound, the Activity [21] was 0.034 mg/mL, the Cmax [22] was 38.9 ng/mL and the Activity [23] was 0.6%. For the same compound, the Activity [24] was 0.032 mg/mL, the Activity [25] was 92.31 mg/dL and the Activity [26] was 0.05%.
